For orientation: apparent Kd means the concentration giving half-maximal binding under the conditions of the assay.

In this data set the test system is MS2 coat protein. The data set is described as follows: apparent Kd, MS2 coat protein; higher = weaker binding; RNA-MaP array. The procedure, abridged: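 In Tris-HCl pH 7.5 buffer with KCl, MgCl2, BSA, DTT, tRNA and Tween20, with or without input ligand, fluorescently labeled MS2 coat protein at 1.5 nM to 3 μM was incubated at room temperature with designed RNAs. The RNAs had been transcribed on an Illumina sequencing chip from sequenced DNA templates, and incubation ran 0.8–1.5 h at the lowest to 10–20 min at the highest concentrations. Apparent Kd is the median of binding-curve fits for individual clusters. Designs measured on fewer than 10 clusters were excluded.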

[1] abbreviates: designed as: OFF switch for tryptophan, no ligand.
The mark [2] stands for this setting: ligand present: tryptophan, designed as: OFF switch for tryptophan.
[3] abbreviates: designed as: OFF switch for theophylline, no ligand.
The mark [4] stands for this setting: ligand present: theophylline, designed as: OFF switch for theophylline.
[5] abbreviates: designed as: OFF switch for flavin mononucleotide, no ligand.
The mark [6] stands for this setting: ligand present: flavin mononucleotide, designed as: OFF switch for flavin mononucleotide.
Setting [7] is: designed as: ON switch for flavin mononucleotide, no ligand.
[8] abbreviates: ligand present: flavin mononucleotide, designed as: ON switch for flavin mononucleotide.
Setting [9] is: designed as: ON switch for theophylline, no ligand.
[10] abbreviates: ligand present: theophylline, designed as: ON switch for theophylline.

For the sequence “AAACGCUAUGCGGCCGCCACUAAGGUUGGCGUCUAUGUCGUUUAAGACAUGAGGAUCACCCAUGUUAGGACCGGGCAUGUCCGCG”, the “apparent Kd” value by setting is: under setting [1], 21.2 nM; under setting [2], 21.1 nM.

As for “GAAUUAUGACGUGAUACCAGUGGUCAAUACUGGGAACUUAACAUGAGGAUCACCCAUGUCCACCCUUGGCAGCACGCUGACAAUC”, the “apparent Kd” value under setting [3] is 94 nM and the “apparent Kd” value under setting [4] amounted to 236 nM.

In the case of “AAUUGGAUCACAUGAGGAUCACCCAUGUCGGAAACUUUACUCAGAAGGAUGUGUACUUUUUCCACAUAGGAUAUGAGUACGACA”, the “apparent Kd” value is, setting by setting: under setting [5], 69.5 nM; under setting [6], 74.6 nM.

Regarding “UACCUUAUUGUUAGGAUAUGCAGAUACAAAGGUGAGCAGAAGGAACAUGAGGAUCACCCAUGUAAAAUAAUAAA”, the “apparent Kd” value reads like this: under setting [5], 16.6 nM; under setting [6], 48 nM.

Regarding “AGAUAAUCUUGGGAUUUCGUACAUGAGGAUCACCCAUGUCCAGAGGAUAUGCAUAGACAGGCAUCGCAGAAGGCUGGUGAACAG”, the “apparent Kd” value by setting is: under setting [7], 35.4 nM; under setting [8], 27.6 nM.

“UAGAUAAGAAUCAAGGAUAUGAAAAGGCACACAUGAGGAUCACCCAUGUCAAGCACAAAAUGACGUCAGAAGGUGAUAAGCAGCAA”: the “apparent Kd” value reads like this: under setting [7], 57.6 nM; under setting [8], 35 nM.

Turning to “UAUUCUGACACAGAUACCAGUCAAUUCCGUGGCAAGUGCUACAUGAGGAUCACCCAUGUCGACCCUUGGCAGCUGAAGAGAUACA”, the “apparent Kd” value came out at 12.1 nM under setting [3] and 14.1 nM under setting [4].

Consider “CCUCACGAAAUCGAUGAAAGCAUGUGGCACCGAGGACCGGUACGGCCGCCACUCGCAUCCACACAUGAGGAUCACCCAUGUAAGA”, for which the “apparent Kd” value came to 39.3 nM under setting [1] and 51.6 nM under setting [2].

On to “GACUAACAUGAGGAUCACCCAUGUGAAGAUACCAGUAAUUUCACCUACCCUUGGCAGCUUUUUUUGAACGGCCUGAAUGCCUUGU”, for which the “apparent Kd” value under setting [9] stood at 11.3 nM and the “apparent Kd” value under setting [10] is 17.1 nM.

With “CGCAGACAUGAGGAUCACCCAUGUACCAUGAACAGGAAUACAAGAAGGGCAAACUUUAGAUUGAUGCAGGAUAUUGUCACGAGA”, the “apparent Kd” value reads like this: under setting [7], 25.8 nM; under setting [8], 14 nM.

As to “UUAACAUGAGGAUCACCCAUGUGAAGCCGGCGAUGAAUAGUACAGGAUAUCGAAUACCGCCUAGACGAGAAGGGUAUCAAUCGG”, the “apparent Kd” value reads like this: under setting [7], 14.2 nM; under setting [8], 12.7 nM.

In the case of “AUGCAACAUGAGGAUCACCCAUGUGGUGAUACCAGUCGACAAGUAGACCCUUGGCAGCACAGCCGAUAUCGAGAGAGAUUUUUGG”, the “apparent Kd” value was 487 nM under setting [9] and 650 nM under setting [10].

Take “UGACCGUUAAUAGGAUAUGUUCUCUUCCACAUGAGGAUCACCCAUGUAAACUAUUGUGAAACUGGACAGAAGGAUUAAACAUUG”: the “apparent Kd” value is 17.1 nM under setting [5] and 14.1 nM under setting [6].

For “CCAACAACGGAGAAGGCGUGACUGGUUUCACAGACAGUGUGGCACAUGAGGAUCACCCAUGUGAACGAGGAUAUCCGUGUGCGA”, the “apparent Kd” value reads like this: under setting [7], 11.6 nM; under setting [8], 7.4 nM.

For the sequence “GACAGUUUAUAGGAUAUCGACUCGACUGGGCAUCGAGAAGGAUAAACAUGAGGAUCACCCAUGUGUGGUAGGAA”, the “apparent Kd” value amounted to 39.2 nM under setting [5] and 125 nM under setting [6].

For the sequence “UCACUCCUGAUGGAUACCAGUUACUAACGCAACAUGAGGAUCACCCAUGUGAACACUCAGAACCCUUGGCAGCCAGGAGAACGAA”, the “apparent Kd” value reads like this: under setting [9], 48.2 nM; under setting [10], 25.5 nM.

On to “AUAUUUUCAGGAUAUCAACUUCACUACAUGAGGAUCACCCAUGUCCUCUAUUGUUUACUGUGAGAAGGGAAAGAGA”, for which the “apparent Kd” value under setting [5] is 1010 nM and the “apparent Kd” value under setting [6] came out at 507 nM.

As for “AAGCGUAGCUAGGAUAUGUAAUGACGGCUUUGAACAGAAGGAGCUACAUGAGGAUCACCCAUGUGUCCGACACA”, the “apparent Kd” value by setting is: under setting [5], 15.9 nM; under setting [6], 125 nM.

In the case of “AUGCAUCUAGGAUAUGCGGUGAUUUACAUGAGGAUCACCCAUGUAGACCACCGGUCUAGAGCAGAAGGAGAUGUGG”, the “apparent Kd” value is, setting by setting: under setting [5], 5.17 nM; under setting [6], 5.54 nM.

Consider “CGCGUGUUCGAGGAUAUGGAACUGAUAUUAGACCCAGAAGGCGAGACAUGAGGAUCACCCAUGUGAGGACUAAC”, for which the “apparent Kd” value under setting [5] was determined as 18.6 nM and the “apparent Kd” value under setting [6] was 53.8 nM.

Regarding “AAAUUACGUAAGAAGGCCAUAGGAACUGAAGCAAGCUCGACGACACAUGAGGAUCACCCAUGUCUGGAGGAUAUUAUGAUAUCU”, the “apparent Kd” value reads like this: under setting [7], 10.3 nM; under setting [8], 9.64 nM.

Turning to “CUCGCUAAAGUAGGAUAUACACAGACAUGAGGAUCACCCAUGUAACGAUGAACCCUUAUUAGAUGGUAGAAGGACUCAAGGCCG”, the “apparent Kd” value under setting [5] was found to be 13.1 nM.

Consider “GGAAGCUCCUUGAGACAUGAGGAUCACCCAUGUGCCAUUCCGAGAAGGUAGACUGGACGAGAGGCUAAGGAUAUCGGCGCGCUC”, for which the “apparent Kd” value amounted to 16.7 nM under setting [5] and 15.6 nM under setting [6].

On to “GGUCAGCAGUCGGCCGCCACUAGUAUACAUGAGGAUCACCCAUGUCCCUUGCGCCUCACCGAUUUUAGGACCGGGACACUGCCUG”, for which the “apparent Kd” value runs as follows: under setting [1], 32.8 nM; under setting [2], 29.3 nM.

In the case of “AAAUAUCAGUAGAAGGGCAUUUAAUCGAGACAUGCAGGAUAUACCAAUAACAGAUAAUUCUACAUGAGGAUCACCCAUGUACAG”, the “apparent Kd” value was found to be 12.7 nM under setting [7] and 9.19 nM under setting [8].

Take “UUGUGGGCGCUUCAGGAUAUCGCAAAAGAAACAUGAGGAUCACCCAUGUGGCCGAAGCAACUGGGCGAGAAGGGAAAGGCCCGAAG”: the “apparent Kd” value runs as follows: under setting [7], 17.3 nM; under setting [8], 14.1 nM.

With “AGUUAGCCUGAUGAGGAUAUACACGCCCGGACAUGAGGAUCACCCAUGUUAACAAGUUAGCUAUUGUAGAAGGCAUCGAGGUGAUG”, the “apparent Kd” value runs as follows: under setting [7], 44.8 nM; under setting [8], 33.5 nM.

Turning to “CGCCUAGGGUAUCAGGAUAUGACGGGCAUAACAUGAGGAUCACCCAUGUAAGAGUAGUACAGUUGUCAGAAGGGAUGAUCUAGAAU”, the “apparent Kd” value by setting is: under setting [7], 162 nM; under setting [8], 25.5 nM.

On to “ACCGGAAAAGGAUAUCGAAUUAGCAACAUGAGGAUCACCCAUGUCUGUCGCUCGUGUAUUCGAGAAGGUUUCGCCC”, for which the “apparent Kd” value reads like this: under setting [5], 4.96 nM; under setting [6], 5.34 nM.

Turning to “UUCUACAUGAGGAUCACCCAUGUCCCUGGGACCCUUGCAUCCAGAAGGCACGACUAGAUGGUGUGUGAGGAUAUGGAGGCGCUU”, the “apparent Kd” value is, setting by setting: under setting [5], 162 nM; under setting [6], 144 nM.

For the sequence “UGCAAAUGAUGAGAUACCAGUUCAGUUAAAUACAUGAGGAUCACCCAUGUCAGGGAACUCAACCCUUGGCAGCUCGAUGCACUCA”, the “apparent Kd” value under setting [9] turned out to be 56.2 nM and the “apparent Kd” value under setting [10] amounted to 14.9 nM.

“CUCCCUCAGUCAGGAUAUGUGUCUUCCCAACAGGACAUGAGGAUCACCCAUGUCGCAAGCAUGGGACAGAAGGGACAUGGAGCC”: the “apparent Kd” value by setting is: under setting [5], 23.8 nM; under setting [6], 19.6 nM.

For “AACAAGGAAGGAUAUACAUGAGGAUCACCCAUGUCACUAGGGCCUCCCGCUUCGCUGUGUAGAAGGACCAUGAA”, the “apparent Kd” value under setting [5] is 9.74 nM and the “apparent Kd” value under setting [6] came to 8.89 nM.

For “GGACUACAUGAGGAUCACCCAUGUUUUUAAGACACAGGAUAUGAUCACCGCGGACAUGUAUCAGAAGGGUGUACAU”, the “apparent Kd” value under setting [7] is 21.8 nM and the “apparent Kd” value under setting [8] was 10.1 nM.

Regarding “AAUGUAUGUUAGGAUAUGGCCACGGCGAGGGACCCAGAAGGAACCACAUGAGGAUCACCCAUGUAAAAUAUGGA”, the “apparent Kd” value is, setting by setting: under setting [5], 20.3 nM; under setting [6], 16.4 nM.

Turning to “AUCUAACAUGAGGAUCACCCAUGUCAGGAUAUUGCAGCCGUAGUAGGUCUAGUUUGUGCAAGAAGGGACAUCUC”, the “apparent Kd” value was 9.55 nM under setting [5] and 22.5 nM under setting [6].

Turning to “CAGGCUUUCAAGAAGGACCUGGUAACAUCAGUGGUAGGAUAUUGGUUAAGCUUGGCUUGACAUGAGGAUCACCCAUGUGGCGUA”, the “apparent Kd” value was determined as 47.4 nM under setting [7] and 11.4 nM under setting [8].

Regarding “CGGUUACAUGAGGAUCACCCAUGUUCCAUGGUUGAAGGAUAUGGCGACGGCGCGUGGGUACCAGAAGGUCAGGCAC”, the “apparent Kd” value by setting is: under setting [7], 26 nM; under setting [8], 19.6 nM.

Consider “AACGCGCAAGAGAAGGGACGGGAGAUUCCGUGGGCUCUGAUCCUACAUGAGGAUCACCCAUGUAGUCAGGAUAUCUGGAGACGC”, for which the “apparent Kd” value runs as follows: under setting [5], 106 nM; under setting [6], 124 nM.

Regarding “GCAAGGUUUGUAGGAUAUCGCGUGUGAUUGAACAUGAGGAUCACCCAUGUGGAGGUUCCAUUAUCCGAGAAGGACAAGACUCGA”, the “apparent Kd” value under setting [5] worked out at 155 nM and the “apparent Kd” value under setting [6] is 84.2 nM.

“GUCGAAUCCUGAGGAUAUUCAGUGAUGGCUCAGACAUGAGGAUCACCCAUGUUACUCAGUGAGCGGAAGAAGGCAGCCUUCGGG”: the “apparent Kd” value is, setting by setting: under setting [7], 163 nM; under setting [8], 131 nM.

As for “CCCAAAGACACAUGAGGAUCACCCAUGUUCCGCAAACAAUUGGAGGAUAUGAAGGAACGCAGCAAACAGAAGGCCAUAAAUAGC”, the “apparent Kd” value reads like this: under setting [7], 16.8 nM; under setting [8], 9.67 nM.

“UAGGAUCAAGUAGGAUAUGUAGAACGGCUUUGUACAGAAGGACUAGUACAUGAGGAUCACCCAUGUUAGGGUACCUCUAAGGCA”: the “apparent Kd” value under setting [6] is 198 nM.

For the sequence “GCUCUCCAAGGAUAUUAGGUGUGUUACAUGAGGAUCACCCAUGUUUUCCAAUGAAUCGUCUAAGAAGGUGGCUAUU”, the “apparent Kd” value by setting is: under setting [5], 14.3 nM; under setting [6], 12.9 nM.

“CCGAACAUGAGGAUCACCCAUGUAUCCGAGCGAGGACCGGUACGGCCGCCACUCGAACUGCACCGGAAAAGGGAAACACCGAUCC”: the “apparent Kd” value was 56.2 nM (designed as: ON switch for tryptophan, no ligand) and 61.8 nM (ligand present: tryptophan, designed as: ON switch for tryptophan).

As to “UAACUGGACCAGAAGGGAGCGCGUCGCGCAUCAACAUACAUGAGGAUCACCCAUGUUCGAGAGUCUCAGGAUAUGGCCGGUAUA”, the “apparent Kd” value under setting [7] is 9.92 nM and the “apparent Kd” value under setting [8] was 7.91 nM.

“CUGUUUACAUGAGCCCGUCAUAUAUACGAUACCAGUUAAAGAUGAAACCCUUGGCAGCGUAGGACAUGAGGAUCACCCAUGUGCC”: the “apparent Kd” value is 18.6 nM under setting [3] and 33.1 nM under setting [4].

Values taken from the EternaBench riboswitch data.
